Source: ChEMBL document CHEMBL1135931, “Rational design, synthesis, and biological activity of novel conformationally restricted vitamin D analogues, (22R)- and (22S)-22-ethyl-1,25-dihydroxy-23,24-didehydro-24a,24b-dihomo-20-epivitamin D(3)” (2002)

How the values were obtained:
C3H 10T1/2 = assay: Cells were harvested and were assayed for luciferase and -galactosidase activities (Transcriptional activity); assay type: functional, Mus musculus
Outline: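 10T1/2 cells in DMEM with 10% charcoal-stripped FBS, 37 °C, 5% CO2; calcium-phosphate transfection 12 h with SPP×3-TK-LUC reporter, pCMX-β-GAL internal control, pUC18 carrier. Ligand 10^-11 to 10^-7 M for 48 h; luciferase normalized to β-galactosidase, duplicate points. Relative activity taken at ED50, as percent of 1,25-(OH)2D3.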

HL-60 = assay: Differentiation activity of human promyelocytic leukemia cells (HL-60) determined by an NBT reduction assay method; assay type: functional
Rattus norvegicus = assay: Calcemic activity (in vivo bone calcium mobilization) was measured by the rise in serum calcium in vitamin D and Ca deficient rats by colorimetric assay; assay type: functional; design: concentration or dose not given beside the values
Outline: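 Weanling male rats on vitamin D-deficient low-calcium diet (0.03% Ca, 0.6% P) for 3 weeks; single intravenous dose of 1 μg analogue in ethanol (50 μL) or vehicle alone. Serum calcium read colorimetrically (o-cresolphthalein complexone) at 0, 6, 12, 24 and 48 h post-dose; activity expressed as percent of 1,25-(OH)2D3.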

[1] = target: T1, Vitamin D3 receptor (Bos taurus) (UniProt Q28037); assay: Relative affinity for bovine thymus Vitamin D3 receptor (VDR)
T1 sequence (whole entry): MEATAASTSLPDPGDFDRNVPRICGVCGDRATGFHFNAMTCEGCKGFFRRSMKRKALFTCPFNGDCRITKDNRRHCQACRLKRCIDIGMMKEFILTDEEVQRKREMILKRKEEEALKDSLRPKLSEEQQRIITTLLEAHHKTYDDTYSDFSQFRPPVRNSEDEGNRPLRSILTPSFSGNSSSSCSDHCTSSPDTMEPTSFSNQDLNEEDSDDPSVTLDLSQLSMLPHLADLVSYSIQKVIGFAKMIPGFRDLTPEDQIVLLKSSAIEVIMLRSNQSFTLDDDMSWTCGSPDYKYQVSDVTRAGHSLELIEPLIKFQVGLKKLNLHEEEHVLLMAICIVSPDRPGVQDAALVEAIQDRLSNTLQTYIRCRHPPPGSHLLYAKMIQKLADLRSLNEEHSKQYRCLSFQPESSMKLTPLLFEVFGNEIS
Outline: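 Bovine thymus VDR in 0.05 M phosphate pH 7.4, 0.3 M KCl, 5 mM DTT; incubated with 0.1 nM [3H]-1,25-(OH)2D3 plus graded analogue, 19 h at 4 °C. Dextran-coated charcoal separation 20 min at 4 °C, centrifuge 1000g 10 min, supernatant counted; duplicate. Relative affinity at 50% displacement, as percent of 1,25-(OH)2D3.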

Activity [1] [%]	Structure (SMILES)	Activity (C3H 10T1/2) [%]	Activity (HL-60) [%]	Activity (Rattus norvegicus) [%]
14	C=C1/C(=C\C=C2/CCC[C@]3(C)[C@@H]([C@@H](C)[C@@H](/C=C/CCC(C)(C)O)CC)CC[C@@H]23)C[C@@H](O)C[C@@H]1O	2500	9800	140
0.4	C=C1/C(=C\C=C2/CCC[C@]3(C)[C@@H]([C@@H](C)[C@@H](C)CCC(C)(C)O)CC[C@@H]23)C[C@@H](O)C[C@@H]1O	3	8	5
1100	C=C1/C(=C\C=C2/CCC[C@]3(C)[C@@H]([C@@H](C)[C@H](C)CCC(C)(C)O)CC[C@@H]23)C[C@@H](O)C[C@@H]1O	10000	12000	220
100	C=C1/C(=C\C=C2/CCC[C@]3(C)[C@@H]([C@H](C)CCCC(C)(C)O)CC[C@@H]23)C[C@@H](O)C[C@@H]1O [CALCITRIOL]	100	100	100
0.2	C=C1/C(=C\C=C2/CCC[C@]3(C)[C@@H]([C@@H](C)[C@H](/C=C/CCC(C)(C)O)CC)CC[C@@H]23)C[C@@H](O)C[C@@H]1O	33	77	38
